What is called Ki is a dissociation constant, usually derived from enzyme kinetics or from competition with a known ligand. A low value points to higher affinity.

A value given as a limit tells only on which side of the number the result lay.

In one experiment the target is Adrenergic receptors; alpha-1 A & B (Homo sapiens) (UniProt P35348+P35368). Kind of experiment: Ratio of binding affinity towards Alpha1b to Alpha-1A. It counts as protein assay. In outline:
(§1)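 Human α1a, α1b and α1d cDNAs transiently expressed in COS-1 cells (DEAE-dextran); membranes harvested 72 h post-transfection. Competition versus 50 pM [125I]HEAT (final), 0.1 pM–10 μM test compound in half-log steps, in TNE buffer pH 7.4. Membrane protein 0.1 μg (α1a, α1b) or 2.6 μg (α1d); 1 h at 25 °C. Filtration, scintillation counting; Ki = IC50/(1 + [L]/Kd). Ratios are subtype Ki over α1a Ki.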
`CC(C)Oc1ccccc1N1CCN(CC(O)CNC(=O)c2ccc3c(c2)C(=O)N(c2cccc(F)c2)C3=O)CC1` (stereo not drawn): the Ratio was greater than 1220.

Take `CC(C)Oc1ccccc1N1CCN(C[C@@H](O)CNC(=O)c2ccc3c(c2)C(=O)N(c2ccc(O)cc2)C3=O)CC1`: the Ratio is greater than 4350.

On to `COc1ccc(N2C(=O)c3ccc(C(=O)NCC(O)CN4CCN(c5ccccc5OC(C)C)CC4)cc3C2=O)cc1OC` (stereo not drawn), for which the Ratio was greater than 2040.

With `Cc1ccc(N2C(=O)c3ccc(C(=O)NCC(O)CN4CCN(c5ccccc5OC(C)C)CC4)cc3C2=O)cc1` (stereo not drawn), the Ratio is greater than 3030.

For the compound `CC(C)Oc1ccccc1N1CCN(CC(O)CNC(=O)c2ccc3c(c2)C(=O)N(c2ccc(C(C)(C)C)cc2)C3=O)CC1` (stereo not drawn), the Ratio is greater than 650.

Consider `CC(C)Oc1ccccc1N1CCN(CC(O)CNC(=O)c2ccc3c(c2)C(=O)N(c2ccc(F)cc2)C3=O)CC1` (stereo not drawn), for which the Ratio is greater than 1100.

On to `COc1ccccc1N1CCN(CC(O)CNC(=O)c2ccc3c(c2)C(=O)N(c2cccc(F)c2)C3=O)CC1` (stereo not drawn), for which the Ratio is greater than 90.

`CC(C)Oc1ccccc1N1CCN(CCCNC(=O)c2ccc3c(c2)C(=O)N(c2ccc(N(C)C)cc2)C3=O)CC1`: the Ratio was found to be 2580.

Turning to `CCOc1ccccc1N1CCN(CC(O)CNC(=O)c2ccc3c(c2)C(=O)N(c2cccc(F)c2)C3=O)CC1` (stereo not drawn), the Ratio was greater than 470.

For `CC(C)Oc1ccccc1N1CCN(CC(O)CNC(=O)c2ccc3c(c2)C(=O)N(c2ccccc2)C3=O)CC1` (stereo not drawn), the Ratio was greater than 1820.

Another experiment has as its system Alpha-1D/Alpha-1A adrenergic receptor (Homo sapiens). Description: Ratio of binding affinity towards Alpha1d to Alpha-1A.
For `COc1ccc(N2C(=O)c3ccc(C(=O)NCC(O)CN4CCN(c5ccccc5OC(C)C)CC4)cc3C2=O)cc1OC` (stereo not drawn), the Ratio worked out at 57.

Turning to `CC(C)Oc1ccccc1N1CCN(CC(O)CNC(=O)c2ccc3c(c2)C(=O)N(c2ccccc2)C3=O)CC1` (stereo not drawn), the Ratio was determined as 72.

The next experiment addresses T1, Alpha-1B adrenergic receptor (Homo sapiens, UniProt P35368).
T1 sequence (P35368 whole entry): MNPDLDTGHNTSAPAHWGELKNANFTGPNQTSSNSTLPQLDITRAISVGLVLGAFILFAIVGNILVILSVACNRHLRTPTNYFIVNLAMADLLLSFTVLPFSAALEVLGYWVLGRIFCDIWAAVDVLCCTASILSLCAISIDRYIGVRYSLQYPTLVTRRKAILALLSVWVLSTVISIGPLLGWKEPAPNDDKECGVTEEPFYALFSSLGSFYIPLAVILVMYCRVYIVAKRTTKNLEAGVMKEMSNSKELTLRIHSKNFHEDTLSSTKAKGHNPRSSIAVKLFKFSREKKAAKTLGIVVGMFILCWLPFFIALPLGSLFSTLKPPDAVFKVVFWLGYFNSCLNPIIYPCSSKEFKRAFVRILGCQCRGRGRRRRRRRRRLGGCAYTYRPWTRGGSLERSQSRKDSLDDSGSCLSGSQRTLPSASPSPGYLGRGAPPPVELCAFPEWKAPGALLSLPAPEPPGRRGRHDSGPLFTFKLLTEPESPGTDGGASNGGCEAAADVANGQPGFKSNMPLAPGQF
Kind of experiment: Binding affinity towards cloned human alpha-1B adrenergic receptor was determined using [125]-HEAT as radioligand. In outline: as §1
In the case of `COc1ccc(N2C(=O)c3ccc(C(=O)NC[C@@H](O)CN4CCN(c5ccccc5OC(C)C)CC4)cc3C2=O)cc1`, the inhibitory constant (Ki) is greater than 2 µM.

The compound `COc1ccc(N2C(=O)c3ccc(C(=O)NCC(O)CN4CCN(c5ccccc5OC(C)C)CC4)cc3C2=O)cc1` (stereo not drawn) gave an inhibitory constant (Ki) greater than 2 µM.

`COc1ccc(N2C(=O)c3ccc(C(=O)NC[C@H](O)CN4CCN(c5ccccc5OC(C)C)CC4)cc3C2=O)cc1`: the inhibition constant (Ki) is greater than 1.75 µM.

`CC(C)Oc1ccccc1N1CCN(CC(O)CNC(=O)c2ccc3c(c2)C(=O)N(c2cccc(F)c2)C3=O)CC1` (stereo not drawn) displayed a Ki greater than 2 µM.

`CC(C)Oc1ccccc1N1CCN(C[C@@H](O)CNC(=O)c2ccc3c(c2)C(=O)N(c2ccc(O)cc2)C3=O)CC1` displayed an inhibition constant Ki greater than 2 µM.

For the compound `COc1ccc(N2C(=O)c3ccc(C(=O)NCC(O)CN4CCN(c5ccccc5OC(C)C)CC4)cc3C2=O)cc1OC` (stereo not drawn), the Ki was greater than 2 µM.

Turning to `Cc1ccc(N2C(=O)c3ccc(C(=O)NCC(O)CN4CCN(c5ccccc5OC(C)C)CC4)cc3C2=O)cc1` (stereo not drawn), the Ki was greater than 2 µM.

In the case of `CC(C)Oc1ccccc1N1CCN(CC(O)CNC(=O)c2ccc3c(c2)C(=O)N(c2ccc(C(C)(C)C)cc2)C3=O)CC1` (stereo not drawn), the inhibition constant Ki is greater than 2 µM.

The compound `CC(C)Oc1ccccc1N1CCN(CC(O)CNC(=O)c2ccc3c(c2)C(=O)N(c2ccc(F)cc2)C3=O)CC1` (stereo not drawn) displayed a Ki greater than 1.66 µM.

In turn, `COc1ccccc1N1CCN(CC(O)CNC(=O)c2ccc3c(c2)C(=O)N(c2cccc(F)c2)C3=O)CC1` (stereo not drawn) gave a Ki greater than 2 µM.

As for `CC(C)Oc1ccccc1N1CCN(CCCNC(=O)c2ccc3c(c2)C(=O)N(c2ccc(N(C)C)cc2)C3=O)CC1`, the affinity, expressed as Ki, was 0.465 µM.

`CCOc1ccccc1N1CCN(CC(O)CNC(=O)c2ccc3c(c2)C(=O)N(c2cccc(F)c2)C3=O)CC1` (stereo not drawn) registered an inhibitory constant (Ki) greater than 2 µM.

As for `CC(C)Oc1ccccc1N1CCN(CC(O)CNC(=O)c2ccc3c(c2)C(=O)N(c2ccccc2)C3=O)CC1` (stereo not drawn), the inhibitory constant (Ki) is greater than 2 µM.

Another experiment addresses T2, Alpha-1D adrenergic receptor (Homo sapiens, UniProt P25100).
T2 sequence (P25100 whole entry): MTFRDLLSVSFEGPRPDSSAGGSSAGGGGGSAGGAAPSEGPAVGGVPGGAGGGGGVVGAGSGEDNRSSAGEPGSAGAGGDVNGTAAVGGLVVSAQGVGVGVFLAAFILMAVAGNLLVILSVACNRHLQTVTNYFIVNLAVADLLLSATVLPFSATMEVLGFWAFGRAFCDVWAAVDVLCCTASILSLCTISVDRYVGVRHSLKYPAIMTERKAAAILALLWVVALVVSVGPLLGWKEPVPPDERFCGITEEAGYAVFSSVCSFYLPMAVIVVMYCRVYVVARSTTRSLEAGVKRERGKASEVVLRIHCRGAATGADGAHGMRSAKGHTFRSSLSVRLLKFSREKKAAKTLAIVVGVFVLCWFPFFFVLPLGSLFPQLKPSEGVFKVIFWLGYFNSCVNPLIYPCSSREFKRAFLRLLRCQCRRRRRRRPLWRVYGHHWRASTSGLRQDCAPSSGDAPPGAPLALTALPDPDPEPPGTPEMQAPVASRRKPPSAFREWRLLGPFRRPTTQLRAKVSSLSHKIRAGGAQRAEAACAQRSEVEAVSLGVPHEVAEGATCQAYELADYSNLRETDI
Kind of experiment: Binding affinity towards cloned human alpha-1D adrenergic receptor was determined using [125]-HEAT as radioligand. In outline: as §1
In turn, `COc1ccc(N2C(=O)c3ccc(C(=O)NC[C@@H](O)CN4CCN(c5ccccc5OC(C)C)CC4)cc3C2=O)cc1` registered a Ki of 0.052 µM. This counts as double-digit nanomolar.

Consider `COc1ccc(N2C(=O)c3ccc(C(=O)NCC(O)CN4CCN(c5ccccc5OC(C)C)CC4)cc3C2=O)cc1` (stereo not drawn), for which the Ki amounted to 0.051 µM.

`COc1ccc(N2C(=O)c3ccc(C(=O)NC[C@H](O)CN4CCN(c5ccccc5OC(C)C)CC4)cc3C2=O)cc1` showed a Ki of 0.124 µM. Compared with the last compound, the Ki is about 2.4-fold higher.

As to `CC(C)Oc1ccccc1N1CCN(CC(O)CNC(=O)c2ccc3c(c2)C(=O)N(c2cccc(F)c2)C3=O)CC1` (stereo not drawn), the inhibition constant Ki was 0.075 µM.

For the compound `CC(C)Oc1ccccc1N1CCN(C[C@@H](O)CNC(=O)c2ccc3c(c2)C(=O)N(c2ccc(O)cc2)C3=O)CC1`, the affinity corresponds to a Ki of 0.137 µM. This Ki is about 1.8-fold higher than that of the compound before.

Turning to `COc1ccc(N2C(=O)c3ccc(C(=O)NCC(O)CN4CCN(c5ccccc5OC(C)C)CC4)cc3C2=O)cc1OC` (stereo not drawn), the inhibition constant Ki stood at 0.056 µM.

As for `Cc1ccc(N2C(=O)c3ccc(C(=O)NCC(O)CN4CCN(c5ccccc5OC(C)C)CC4)cc3C2=O)cc1` (stereo not drawn), the Ki stood at 0.062 µM.

Regarding `CC(C)Oc1ccccc1N1CCN(CC(O)CNC(=O)c2ccc3c(c2)C(=O)N(c2ccc(C(C)(C)C)cc2)C3=O)CC1` (stereo not drawn), the inhibitory constant (Ki) amounted to 0.075 µM.

As to `CC(C)Oc1ccccc1N1CCN(CC(O)CNC(=O)c2ccc3c(c2)C(=O)N(c2ccc(F)cc2)C3=O)CC1` (stereo not drawn), the Ki amounted to 0.111 µM.

`COc1ccccc1N1CCN(CC(O)CNC(=O)c2ccc3c(c2)C(=O)N(c2cccc(F)c2)C3=O)CC1` (stereo not drawn) gave an inhibitory constant (Ki) of 0.54 µM.

`CC(C)Oc1ccccc1N1CCN(CCCNC(=O)c2ccc3c(c2)C(=O)N(c2ccc(N(C)C)cc2)C3=O)CC1` registered a Ki of 0.015 µM.

Compound `CCOc1ccccc1N1CCN(CC(O)CNC(=O)c2ccc3c(c2)C(=O)N(c2cccc(F)c2)C3=O)CC1` (stereo not drawn) had a Ki of 0.137 µM.

The compound `CC(C)Oc1ccccc1N1CCN(CC(O)CNC(=O)c2ccc3c(c2)C(=O)N(c2ccccc2)C3=O)CC1` (stereo not drawn) showed a Ki of 0.065 µM.

The target in the next experiment is T3, Alpha-1A adrenergic receptor (Homo sapiens, UniProt P35348).
T3 sequence (P35348 whole entry): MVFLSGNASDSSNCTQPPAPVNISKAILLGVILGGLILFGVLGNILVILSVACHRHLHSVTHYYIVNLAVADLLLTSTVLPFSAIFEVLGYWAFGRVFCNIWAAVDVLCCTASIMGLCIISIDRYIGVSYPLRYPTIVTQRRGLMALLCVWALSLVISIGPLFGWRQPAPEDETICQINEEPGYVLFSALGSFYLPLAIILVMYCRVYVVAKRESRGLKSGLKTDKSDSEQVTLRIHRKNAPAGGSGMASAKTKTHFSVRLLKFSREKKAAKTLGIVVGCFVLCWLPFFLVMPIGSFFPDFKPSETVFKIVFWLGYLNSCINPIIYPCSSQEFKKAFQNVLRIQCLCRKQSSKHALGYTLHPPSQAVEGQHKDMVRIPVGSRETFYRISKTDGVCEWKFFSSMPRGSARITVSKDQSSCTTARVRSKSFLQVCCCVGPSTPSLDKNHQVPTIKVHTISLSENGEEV
Description: Binding affinity towards cloned human alpha-1A adrenergic receptor was determined using [125]-HEAT as radioligand.
`CC(C)Oc1ccccc1N1CCN(CC(O)CNC(=O)c2ccc3c(c2)C(=O)N(c2cccc(F)c2)C3=O)CC1` (stereo not drawn) showed a Ki of 0.0015 µM.

Consider `CC(C)Oc1ccccc1N1CCN(C[C@@H](O)CNC(=O)c2ccc3c(c2)C(=O)N(c2ccc(O)cc2)C3=O)CC1`, for which the Ki stood at 0.00046 µM.

Take `COc1ccc(N2C(=O)c3ccc(C(=O)NCC(O)CN4CCN(c5ccccc5OC(C)C)CC4)cc3C2=O)cc1OC` (stereo not drawn): the affinity corresponds to a Ki of 0.00098 µM.

In the case of `Cc1ccc(N2C(=O)c3ccc(C(=O)NCC(O)CN4CCN(c5ccccc5OC(C)C)CC4)cc3C2=O)cc1` (stereo not drawn), the affinity, expressed as Ki, was 0.00066 µM. This Ki and that of the compound before are within 1.5-fold of each other.

Turning to `CC(C)Oc1ccccc1N1CCN(CC(O)CNC(=O)c2ccc3c(c2)C(=O)N(c2ccc(C(C)(C)C)cc2)C3=O)CC1` (stereo not drawn), the inhibition constant Ki was determined as 0.00305 µM. Against the preceding compound, the Ki is about 4.6-fold higher.

Consider `CC(C)Oc1ccccc1N1CCN(CC(O)CNC(=O)c2ccc3c(c2)C(=O)N(c2ccc(F)cc2)C3=O)CC1` (stereo not drawn), for which the Ki turned out to be 0.0015 µM. Compared with the last compound, the Ki is about 2-fold lower.

Compound `COc1ccccc1N1CCN(CC(O)CNC(=O)c2ccc3c(c2)C(=O)N(c2cccc(F)c2)C3=O)CC1` (stereo not drawn) had a Ki of 0.022 µM.

Regarding `CC(C)Oc1ccccc1N1CCN(CCCNC(=O)c2ccc3c(c2)C(=O)N(c2ccc(N(C)C)cc2)C3=O)CC1`, the inhibitory constant (Ki) stood at 0.00018 µM.

On to `CCOc1ccccc1N1CCN(CC(O)CNC(=O)c2ccc3c(c2)C(=O)N(c2cccc(F)c2)C3=O)CC1` (stereo not drawn), for which the inhibition constant Ki turned out to be 0.00425 µM. Against the preceding compound, the Ki is about 24-fold higher.

On to `CC(C)Oc1ccccc1N1CCN(CC(O)CNC(=O)c2ccc3c(c2)C(=O)N(c2ccccc2)C3=O)CC1` (stereo not drawn), for which affinity was put at a Ki of 0.0009 µM.
